The source of these data is ChEMBL document CHEMBL3044979, “Microbiologically active Mannich bases derived from 1,2,4-triazoles. The effect of C-5 substituent on antibacterial activity” (2013).

The source made the active and inactive calls. A value given as a limit tells only on which side of the number the result lay.

The subject of one assay is Bacillus subtilis. Briefly: Antibacterial activity against Bacillus subtilis ATCC 6633 assessed as growth inhibition by broth microdilution method. The assay is classed as functional. The essentials: (§1)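 Preliminary screen: 10 µl of each bacterial suspension spotted on Mueller-Hinton agar containing compound at 1,000 µg ml⁻¹, then incubated 37 °C for 18 h. Inocula were prepared in sterile saline at 0.5 McFarland (150 × 10⁶ CFU ml⁻¹). Compounds were dissolved in DMSO stocks and diluted twofold in Mueller-Hinton broth, final 3.91–1,000 µg ml⁻¹. MIC read in µg ml⁻¹ (CLSI 2008), with ampicillin, cefuroxime and vancomycin as reference agents.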

The test system of the next assay is Proteus mirabilis. The experiment in a line: Antibacterial activity against Proteus mirabilis ATCC 12453 assessed as growth inhibition by broth microdilution method. The format is functional, organism-based. The gist of the method:
as §1

A further assay concerns Bacillus cereus. The experiment in a line: Antibacterial activity against Bacillus cereus ATCC 10876 assessed as growth inhibition by broth microdilution method. The assay is classed as functional. The gist of the method: as §1
(In general: Dilution methods test growth across graded concentrations, often in twofold steps.)

The test system of the next assay is Micrococcus luteus. The experiment in a line: Antibacterial activity against Micrococcus luteus ATCC 10240 assessed as growth inhibition by broth microdilution method. The format is functional. The essentials: as §1
The test system of assay [1] is Staphylococcus aureus. Briefly: Antibacterial activity against Staphylococcus aureus 14001 assessed as growth inhibition by broth microdilution method. The format is functional. The essentials:
as §1

For assay [2], the system named is Staphylococcus aureus. The experiment in a line: Antibacterial activity against Staphylococcus aureus ATCC 25923 assessed as growth inhibition by broth microdilution method. The format is functional. The essentials: as §1
The subject of another assay is Pseudomonas aeruginosa. The experiment in a line: Antibacterial activity against Pseudomonas aeruginosa ATCC 9027 assessed as growth inhibition by broth microdilution method. The assay is classed as functional, organism-based. The essentials: as §1
For assay [3], the system named is Staphylococcus epidermidis. The experiment in a line: Antibacterial activity against Staphylococcus epidermidis ATCC 12228 assessed as growth inhibition by broth microdilution method. The format is functional. The gist of the method: as §1
The subject of a further assay is Klebsiella pneumoniae. The experiment in a line: Antibacterial activity against Klebsiella pneumoniae ATCC 13883 assessed as growth inhibition by broth microdilution method. The format is functional, organism-based. The gist of the method: as §1
Another assay has as its system Escherichia coli. Briefly: Antibacterial activity against Escherichia coli ATCC 25922 assessed as growth inhibition by broth microdilution method. The assay is classed as functional, organism-based. The essentials: as §1

Regarding `S=c1n(CN2CCCCC2)nc(-c2ccc(Cl)cc2)n1-c1ccc(Br)cc1`, the minimal bactericidal concentration (MBC) (in the assay on Bacillus subtilis; in the assay on Bacillus cereus; with Micrococcus luteus; in the assay with Staphylococcus aureus [1]; with Staphylococcus aureus [2]; in assay [3]) was over 1000 µg/mL throughout. Also, the MIC (in the assay with Bacillus subtilis; with Bacillus cereus; with Micrococcus luteus; in the assay with Staphylococcus aureus [1]; in the assay on Staphylococcus aureus [2]; in assay [3]) was 1000 µg/mL in each case. The “growth inhibition (GI)” value in the assay with Proteus mirabilis, in the assay on Pseudomonas aeruginosa, in the assay with Klebsiella pneumoniae and with Escherichia coli was “inactive” each time.

Regarding `CCN(CC)Cn1nc(-c2ccccc2)n(-c2ccc(Br)cc2)c1=S`, the MBC (with Bacillus subtilis; in the assay with Bacillus cereus; in the assay on Micrococcus luteus; in the assay with Staphylococcus aureus [1]; with Staphylococcus aureus [2]; in assay [3]) was over 1000 µg/mL each time. Further, the MIC (with Bacillus subtilis; in the assay with Bacillus cereus; with Micrococcus luteus; with Staphylococcus aureus [1]; in the assay on Staphylococcus aureus [2]; in assay [3]) was 1000 µg/mL throughout. The “growth inhibition (GI)” value in the assay on Proteus mirabilis, in the assay on Pseudomonas aeruginosa, with Klebsiella pneumoniae and in the assay on Escherichia coli was “inactive” throughout.

`S=c1n(CN2CCCCC2)nc(-c2ccccc2)n1-c1ccc(Br)cc1`: the minimum bactericidal concentration (MBC) – broadly, the lowest tested concentration that kills the bacteria rather than only halting them – in the assay with Bacillus subtilis is over 1000 µg/mL; with Bacillus cereus it was over 1000 µg/mL; in the assay with Micrococcus luteus, 1000 µg/mL; with Staphylococcus aureus [1], over 1000 µg/mL; in the assay with Staphylococcus aureus [2] it was over 1000 µg/mL; in [3] it was over 1000 µg/mL. Moreover, the MIC (as a rule, the smallest concentration in the dilution series that meets the test's criterion for growth inhibition) in the assay with Bacillus subtilis was determined as 1000 µg/mL; with Bacillus cereus, 1000 µg/mL; in the assay with Micrococcus luteus, 500 µg/mL; in the assay with Staphylococcus aureus [1], 1000 µg/mL; with Staphylococcus aureus [2] it was 1000 µg/mL; in assay [3] it was 1000 µg/mL. The “growth inhibition (GI)” value in the assay with Proteus mirabilis, with Pseudomonas aeruginosa, in the assay with Klebsiella pneumoniae and in the assay on Escherichia coli was “inactive” each time.

As to `S=c1n(CN2CCOCC2)nc(-c2ccccc2)n1-c1ccc(Br)cc1`, the MBC in the assay with Bacillus subtilis is over 1000 µg/mL; with Bacillus cereus, over 1000 µg/mL; in the assay with Micrococcus luteus, 1000 µg/mL; in the assay with Staphylococcus aureus [1] it was over 1000 µg/mL; in the assay on Staphylococcus aureus [2] it was over 1000 µg/mL; in assay [3], over 1000 µg/mL. Besides, the MIC came to 1000 µg/mL with Bacillus subtilis; 1000 µg/mL in the assay with Bacillus cereus; 250 µg/mL in the assay with Micrococcus luteus; 1000 µg/mL in the assay with Staphylococcus aureus [1]; 1000 µg/mL in the assay with Staphylococcus aureus [2]; 1000 µg/mL in assay [3]. In addition, the “growth inhibition (GI)” value with Proteus mirabilis, in the assay with Pseudomonas aeruginosa, with Klebsiella pneumoniae and in the assay with Escherichia coli was “inactive” throughout.

Take `CCN(CC)Cn1nc(-c2ccccc2Cl)n(-c2ccc(Br)cc2)c1=S`: the MBC in the assay with Bacillus subtilis is 62.5 µg/mL; in the assay on Bacillus cereus, over 1000 µg/mL; in the assay with Micrococcus luteus, 250 µg/mL; in the assay on Staphylococcus aureus [1] it was over 1000 µg/mL; in the assay with Staphylococcus aureus [2], over 1000 µg/mL; in assay [3], over 1000 µg/mL. Also, the MIC in the assay on Bacillus subtilis came to 31.2 µg/mL; with Bacillus cereus, 62.5 µg/mL; with Micrococcus luteus, 62.5 µg/mL; in the assay on Staphylococcus aureus [1], 125 µg/mL; with Staphylococcus aureus [2], 62.5 µg/mL; in assay [3] it was 62.5 µg/mL. Besides, the “growth inhibition (GI)” value in the assay with Proteus mirabilis, with Pseudomonas aeruginosa, in the assay with Klebsiella pneumoniae and with Escherichia coli was “inactive” each time.
